Results on 26 compounds are retold here after ChEMBL document CHEMBL1124533, “Inhibition of human leukocyte elastase by derivatives of N-hydroxysuccinimide. A structure-activity-relationship study” (J Med Chem, 1989).

Activity calls are given as the source filed them. The calls are words filed in the database; no cut-off is given here.

The first assay has as its target T1, Neutrophil elastase (Homo sapiens) (UniProt P08246).
T1 sequence (whole entry): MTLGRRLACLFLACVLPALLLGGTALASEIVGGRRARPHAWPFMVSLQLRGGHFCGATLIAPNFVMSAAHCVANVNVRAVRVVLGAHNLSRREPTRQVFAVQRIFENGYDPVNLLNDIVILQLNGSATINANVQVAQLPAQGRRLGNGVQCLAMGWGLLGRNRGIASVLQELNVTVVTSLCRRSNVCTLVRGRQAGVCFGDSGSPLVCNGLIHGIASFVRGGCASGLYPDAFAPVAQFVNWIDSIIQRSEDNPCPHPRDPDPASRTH
Put plainly: Catalytic rate constant (Kobs/[I]) against human leukocyte elastase was determined. Put shortly:
(§1)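 Human leukocyte elastase (10 μL of 2.23 × 10⁻⁵ M stock in 0.05 M sodium acetate, pH 5.5) preincubated with inhibitor (20 μL of 2.23 × 10⁻² M DMSO stock) in HEPES pH 7.2, 1 mL total, thermostated. Aliquots withdrawn over time into MeOSuc-Ala-Ala-Pro-Val-pNA; A410 read for 2 min after 30 s. kobs from ln(vt/v0) vs t, divided by [I]; mean of two determinations.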
For `O=C1CC(Cc2ccccc2)C(=O)N1OS(=O)(=O)Cc1ccccc1` (stereo unspecified), the K obs / 1 amounted to 770 M⁻¹ s⁻¹.
On the same count and under the same terms, then `O=C1CC(Cc2ccccc2)C(=O)N1OS(=O)(=O)c1ccccc1` (stereo unspecified), with 1170 M⁻¹ s⁻¹; and `CC(C)CCC1CC(=O)N(OS(=O)(=O)/C=C/c2ccccc2)C1=O` (stereo unspecified), with 2250 M⁻¹ s⁻¹.
The same measure, in the same setting: then `CC(C)S(=O)(=O)ON1C(=O)CC(Cc2ccccc2)C1=O` (stereo unspecified), with 1100 M⁻¹ s⁻¹.
On the same count and under the same terms, then `CCCCS(=O)(=O)ON1C(=O)CC(Cc2ccccc2)C1=O` (stereo unspecified), with 1680 M⁻¹ s⁻¹; and `CC(C)CC1CC(=O)N(OS(C)(=O)=O)C1=O` (stereo unspecified), with 49300 M⁻¹ s⁻¹; and `CS(=O)(=O)ON1C(=O)CC(Cc2ccc(C(F)(F)F)cc2)C1=O` (stereo unspecified), with 84 M⁻¹ s⁻¹.
`CN(C)S(=O)(=O)ON1C(=O)CC(Cc2ccccc2)C1=O` (stereo unspecified) came in with a K obs / 1 of 323 M⁻¹ s⁻¹.
`O=C1CC(Cc2ccccc2)C(=O)N1OS(=O)(=O)c1cccc(C(F)(F)F)c1` (stereo unspecified): the K obs / 1 came out at 316 M⁻¹ s⁻¹.
Same read-out and setting: then `CC(C)CC1CC(=O)N(OS(=O)(=O)/C=C/c2ccccc2)C1=O` (stereo unspecified), with above 100000 M⁻¹ s⁻¹.
Turning to `CS(=O)(=O)ON1C(=O)CC(Cc2ccccc2C(F)(F)F)C1=O` (stereo unspecified), the K obs / 1 amounted to 189 M⁻¹ s⁻¹.
Same read-out and setting: in the case of `O=C1CC(Cc2ccccc2)C(=O)N1OS(=O)(=O)c1ccc(Br)cc1` (stereo unspecified) it was 1650 M⁻¹ s⁻¹.
Same read-out and setting: in the case of `CC(C)C1CC(=O)N(OS(=O)(=O)/C=C/c2ccccc2)C1=O` (stereo unspecified) it was above 100000 M⁻¹ s⁻¹.
The same measure, in the same setting: then `CS(=O)(=O)ON1C(=O)CC(Cc2cccc(F)c2)C1=O` (stereo unspecified), with 373 M⁻¹ s⁻¹.
The compound `CS(=O)(=O)ON1C(=O)CC(Cc2cccc(C(F)(F)F)c2)C1=O` (stereo unspecified) came in with a K obs / 1 of 217 M⁻¹ s⁻¹.
The compound `O=C1CC(Cc2ccccc2)C(=O)N1OS(=O)(=O)c1cccc2ccccc12` (stereo unspecified) had a K obs / 1 of 620 M⁻¹ s⁻¹.
On to `O=C1CC(Cc2ccccc2)C(=O)N1OS(=O)(=O)/C=C/c1ccccc1` (stereo unspecified), for which the K obs / 1 was found to be 9430 M⁻¹ s⁻¹.
On the same count and under the same terms, in the case of `CS(=O)(=O)ON1C(=O)CC(Cc2ccccc2)C1=O` (stereo unspecified) it was 1050 M⁻¹ s⁻¹; in that of `O=C1CC(Cc2ccccc2C(F)(F)F)C(=O)N1OS(=O)(=O)/C=C/c1ccccc1` (stereo unspecified), 1860 M⁻¹ s⁻¹; in that of `O=C1CC(Cc2ccccc2)C(=O)N1OS(=O)(=O)c1ccc(F)cc1` (stereo unspecified), 1110 M⁻¹ s⁻¹.
On the same count and under the same terms, in the case of `CCCCCCCCS(=O)(=O)ON1C(=O)CC(Cc2ccccc2)C1=O` (stereo unspecified) it was 1270 M⁻¹ s⁻¹; in that of `CC(C)CCC1CC(=O)N(OS(C)(=O)=O)C1=O` (stereo unspecified), 361 M⁻¹ s⁻¹; in that of `Cc1ccc(S(=O)(=O)ON2C(=O)CC(Cc3ccccc3)C2=O)cc1` (stereo unspecified), 1610 M⁻¹ s⁻¹.
Same read-out and setting: in the case of `CC(C)C1CC(=O)N(OS(C)(=O)=O)C1=O` (stereo unspecified) it was 3820 M⁻¹ s⁻¹; in that of `O=C1CC(Cc2ccccc2)C(=O)N1OS(=O)(=O)c1ccc2ccccc2c1` (stereo unspecified), 1580 M⁻¹ s⁻¹.

A further assay concerns the target T1, Neutrophil elastase (Homo sapiens). Nature of the assay: Catalytic rate constant (Kobs/[I]) against human leukocyte elastase was determined; Inactive. In a few lines:
as §1
Take `O=C1CCC(=O)N1OS(=O)(=O)/C=C/c1ccccc1`: the “K obs / 1” value is “inactive”.
